For one test, the system named is Cytospora mali. Put plainly: Antifungal activity against Valsa mali by MTT assay. It is filed as functional. The gist of the method:
(§1)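 MIC read visually on microtiter plates, then confirmed colorimetrically with MTT. Each well received RPMI 1640 carrying MTT at 5 mg/mL and was incubated 3 h at 37 °C. Medium was removed and the dye extracted with isopropanol containing 5% mol/L HCl for 30 min at room temperature with gentle agitation. OD read at 550 nm.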
In general terms: Formazan colour is commonly taken as a measure of viable cells.

The next test concerns Alternaria alternata. Put plainly: Antifungal activity against Alternaria alternata by MTT assay. The test is classed as functional. In a few lines: as §1
The subject of test [1] is Fusarium oxysporum f. sp. vasinfectum. Put plainly: Antifungal activity against Fusarium oxysporum f. sp. vasinfectum by MTT assay. The test is classed as functional. The gist of the method: as §1
The test system of a further test is Alternaria solani. Put plainly: Antifungal activity against Alternaria solani by MTT assay. It is filed as functional. The gist of the method: as §1
The subject of a further test is Pyricularia oryzae. Put plainly: Antifungal activity against Pyricularia oryzae by MTT assay. The test is classed as functional.
The test system of a further test is Colletotrichum lagenaria. Kind of test: Antifungal activity against Colletotrichum lagenarium by MTT assay. The test is classed as functional. The gist of the method: as §1
In another test the target is Urease (Canavalia ensiformis, UniProt P07374). Kind of test: Inhibition of jack bean urease. The gist of the method:
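Jack bean urease (4 U) preincubated with test compound (100 µg) for 2 h at room temperature; then 100 mM phosphate buffer pH 6.8 containing 500 mM urea and 0.002% phenol red added, incubated at room temperature; time for ammonium carbonate to raise pH from 6.8 to 7.7 read at 570 nm; IC50 determined; acetohydroxamic acid as positive control.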

In brackets after ≈: the same amount, converted by molar mass.

What is called MIC is the smallest concentration in the dilution series that meets the test's criterion for growth inhibition. A low value points to greater potency. In general, IC50 refers to the concentration at which inhibition is half-maximal. Read a low IC50 as greater potency.

Urease, sequence (P07374 whole entry): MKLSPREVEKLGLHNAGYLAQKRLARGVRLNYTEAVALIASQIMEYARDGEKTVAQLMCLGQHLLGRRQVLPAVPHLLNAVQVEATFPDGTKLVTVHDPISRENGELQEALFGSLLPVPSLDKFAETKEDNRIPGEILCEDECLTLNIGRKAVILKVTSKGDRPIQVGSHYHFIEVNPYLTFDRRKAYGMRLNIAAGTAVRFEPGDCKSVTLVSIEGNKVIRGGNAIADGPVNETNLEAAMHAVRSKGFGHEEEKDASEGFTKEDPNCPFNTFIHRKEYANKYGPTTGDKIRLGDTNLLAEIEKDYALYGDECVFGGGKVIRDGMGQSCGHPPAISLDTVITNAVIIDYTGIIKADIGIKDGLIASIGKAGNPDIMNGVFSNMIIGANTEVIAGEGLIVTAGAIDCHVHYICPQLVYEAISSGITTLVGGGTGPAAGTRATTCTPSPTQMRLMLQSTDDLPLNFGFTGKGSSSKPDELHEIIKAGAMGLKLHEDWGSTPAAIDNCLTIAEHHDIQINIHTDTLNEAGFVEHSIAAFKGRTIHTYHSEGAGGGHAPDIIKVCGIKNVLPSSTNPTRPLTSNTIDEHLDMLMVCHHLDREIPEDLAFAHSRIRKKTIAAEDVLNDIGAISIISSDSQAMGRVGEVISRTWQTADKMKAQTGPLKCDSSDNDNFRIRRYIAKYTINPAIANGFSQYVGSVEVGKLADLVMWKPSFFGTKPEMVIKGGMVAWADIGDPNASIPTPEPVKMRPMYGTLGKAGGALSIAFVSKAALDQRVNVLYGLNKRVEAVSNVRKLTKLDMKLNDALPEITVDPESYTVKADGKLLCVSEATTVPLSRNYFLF

As for `Oc1ccc([C@@H]2c3cc(O)ccc3[C@@H]3c4c(O)cc(O)cc4[C@@H]2c2c(O)cc(O)c4c2[C@@H]3[C@@H](c2ccc(O)cc2)[C@@H]4c2cc(O)cc(O)c2)cc1` [VATICANOL G], the minimal inhibitory concentration (MIC) is more than 50 µg/mL with Cytospora mali; more than 50 µg/mL against Alternaria alternata; more than 50 µg/mL in test [1]; 24.6 µg/mL (≈ 36.1 µM) in the test on Alternaria solani; 0.78 µg/mL (≈ 1.15 µM) against Pyricularia oryzae; more than 50 µg/mL in the test with Colletotrichum lagenaria.

Regarding `Oc1ccc([C@@H]2c3c(O)cc(O)cc3[C@@H]3c4c(cc(O)c5c4[C@H]2[C@H](c2ccc(O)cc2)[C@H]5c2cc(O)cc(O)c2)O[C@H]3c2ccc(O)cc2)cc1` [VATICANOL A], the MIC is 20.1 µg/mL (≈ 29.5 µM) against Cytospora mali; more than 50 µg/mL with Alternaria alternata; 12.7 µg/mL (≈ 18.7 µM) in test [1]; 6.25 µg/mL (≈ 9.18 µM) in the test on Alternaria solani; 3.12 µg/mL (≈ 4.58 µM) in the test with Pyricularia oryzae; more than 50 µg/mL in the test on Colletotrichum lagenaria.

Turning to `CC(=O)N1CCN(c2ccc(OCC3COC(Cn4ccnc4)(c4ccc(Cl)cc4Cl)O3)cc2)CC1` (stereo not drawn) [KETOCONAZOLE], the MIC is 0.51 µg/mL (≈ 0.96 µM) in the test with Cytospora mali; 1.04 µg/mL (≈ 1.96 µM) against Alternaria alternata; 2.21 µg/mL (≈ 4.16 µM) in test [1]; 0.83 µg/mL (≈ 1.56 µM) against Alternaria solani; 0.03 µg/mL (≈ 0.0565 µM) in the test with Pyricularia oryzae; 0.97 µg/mL (≈ 1.83 µM) against Colletotrichum lagenaria.

`Oc1ccc([C@H]2Oc3cc(O)cc4c3[C@@H]2c2cc(O)cc3c2[C@@H](c2cc(O)cc5c2[C@@H]4[C@H](c2ccc(O)cc2)O5)[C@H](c2ccc(O)cc2)O3)cc1`: the MIC with Cytospora mali was more than 50 µg/mL; against Alternaria alternata it was more than 50 µg/mL; in test [1], 25.2 µg/mL (≈ 37.1 µM); in the test with Alternaria solani it was 3.12 µg/mL (≈ 4.6 µM); in the test with Pyricularia oryzae, 6.25 µg/mL (≈ 9.21 µM); in the test on Colletotrichum lagenaria it was 12.5 µg/mL (≈ 18.4 µM).

In the case of `O=C1C=C2O[C@@H](c3ccc(O)cc3)[C@H]3C2=C(C1=O)[C@H]1c2c(cc(O)cc2[C@@H]2c4c(cc(O)cc43)O[C@H]2c2ccc(O)cc2)O[C@@H]1c1ccc(O)cc1` [HOPEANOLIN], the MIC against Cytospora mali came to 1.55 µg/mL (≈ 2.24 µM); against Alternaria alternata it was 22.5 µg/mL (≈ 32.5 µM); in test [1], 6.22 µg/mL (≈ 8.98 µM); against Alternaria solani, 1.56 µg/mL (≈ 2.25 µM); against Pyricularia oryzae it was 0.1 µg/mL (≈ 0.144 µM); with Colletotrichum lagenaria it was 10.6 µg/mL (≈ 15.3 µM).

At Urease, `CC(=O)NO` [ACETOHYDROXAMIC ACID] came in with an IC50 of 17.3 µM.

Regarding `O=C1c2cc(O)cc3oc(-c4ccc(O)cc4)c(c23)-c2cc(O)cc(O)c2C1c1ccc(O)cc1` (stereo not drawn) [SHOREAPHENOL], the IC50 on Urease was 127 µM. The MIC is 7.13 µg/mL (≈ 15.3 µM) with Cytospora mali; more than 50 µg/mL in test [1]; more than 50 µg/mL against Alternaria solani; 27.3 µg/mL (≈ 58.5 µM) against Pyricularia oryzae; more than 50 µg/mL against Colletotrichum lagenaria.

In the case of `Oc1ccc([C@@H]2c3c(O)cc(O)cc3[C@@H]3c4c(cc(O)c5c4[C@@H]2[C@@H](c2ccc(O)cc2)[C@@H]5c2cc(O)cc(O)c2)O[C@H]3c2ccc(O)cc2)cc1` [PAUCIFLOROL A], the MIC is more than 50 µg/mL in the test on Cytospora mali; 1.56 µg/mL (≈ 2.29 µM) against Alternaria alternata; more than 50 µg/mL in test [1]; more than 50 µg/mL against Alternaria solani; 11.5 µg/mL (≈ 16.9 µM) in the test on Pyricularia oryzae; more than 50 µg/mL in the test on Colletotrichum lagenaria.

Values taken from ChEMBL document CHEMBL1158139, “Bioactive oligostilbenoids from the stem bark of Hopea exalata” (J Nat Prod, 2006).
